From PubChem BioAssay
Most compounds without a hit are left out; they make up all but 4.8% or so of the library.
APP 5UTR inh = APP translation inhibition; SH-SY5Y APP 5'UTR-luciferase reporter, luminescence; inhibition, % at 2 µM; actives 0.82% (n = 190,000); AID 1285;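 active = inhibition above a set limit, derived from the sample mean plus 3 SD, cut at about 45% in these data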
FLuc inhib CS = inhibits firefly luciferase, flagging false hits in luciferase inhibition screens; P08659; ATPLite firefly luciferase biochemical luminescence, 10 min; inhibition, % at 10 µM; actives 1.5% (n = 200,000);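 active = inhibition above about 50% when tested at 10 µM, limit read from the data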
NF-kB neuron act = compounds increasing NF-kB expression in human neuronal cells. NF-kB reporter expression; hits give high values. fold change at 12.5 µM. actives 1.6% (n = 190,000); in the data active = fold change above about 3.3
FLuc act counter = firefly luciferase counter-screen for stimulation assays; activation factor at 10 µM; AID 1027; 200,000 tested, under 10 active; ATPlite luciferase biochemical, luminescence, 10 min; 0 = ATP-free wells, 1 = DMSO control;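 active = luciferase activation factor, scaled between plate controls, of at least 2 with compound at 10 µM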
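test system = cell-free luciferase reagent | medium = PBS as buffer for the ATP substrate | dosing = test compounds dosed from 2 mM stocks in 100% DMSO | incubation = 10 min at ambient temperature | detection = luminescence measurement of luciferase light output | benchmarks = low control with PBS replacing ATP, high control enzyme plus ATP without compound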
STAT1 activator = increases IFN-gamma driven STAT1 reporter signal. actives 2.6% (n = 200,000). activation (% of control), % at 5.5 µM. NIH 3T3 STAT1-luciferase reporter, luminescence; 100% = IFN-gamma alone, no compound. AID 932;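 active = activation above the screen-wide mean activation plus 3 SD, cut at about 130% in these data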;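 also: raw ratio to IFN-gamma control signal so 100% means no change and 0% no light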
APP 5'UTR act = APP 5'UTR luciferase reporter activation; AID 1276; actives 1% (n = 190,000); SH-SY5Y APP 5'UTR luciferase reporter, luminescence; zero percent = DMSO vehicle wells; activation, % at 2 µM;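 active = activation above a set limit, based on mean plus 3 SD of controls, cut at about 140% in these data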
Numbers without * were called inactive; nt = no result given.

SMILES	APP 5UTR inh	FLuc inhib CS	NF-kB neuron act	FLuc act counter	STAT1 activator	APP 5'UTR act
CC(=O)Nc1cccc(/C(C)=N/NC(=O)c2cccs2)c1	-7.0	10.6	1.24	0.9	140.2*	7.0
CCCCCCNCC1OCc2ccccc2CO1	15.7	-2.5	1.02	1	105.3	-15.7
CCc1ccc(S(=O)(=O)/N=C2/C=C(Sc3ncn[nH]3)C(=O)c3ccccc32)cc1	75.4*	4.2	0.58	1	95.7	-75.4
Cc1cc(=O)[nH]c(N/N=C/c2ccccn2)n1	64.9*	3.5	0.86	1	112.4	-64.9
Fc1c(F)c(F)c(CSc2nc3ccccc3[nH]2)c(F)c1F	-23.0	-3.8	1.4	1	110.1	23.0
Cc1nc2cc(NC(=O)Nc3ccccc3Cl)ccc2n1C	-192.7	91.2*	3.9*	0.1	61.7	192.7*
C=CCn1c(/N=C/c2ccc(N(C)C)cc2)nc2ccccc21	5.5	93.9*	1.1	0.1	96.5	-5.5
COc1ccc(OC(=O)c2cc3ccccc3o2)cc1	4.3	57.1*	1.13	0.4	99.0	-4.3
COCCn1c(SCc2ccc(C(=O)OC)o2)nnc1-c1c[nH]c2ccccc12	nt	3.5	1.14	1	94.9	nt
CCOC(=O)c1c(-c2ccccc2)nc2ccc(C)cn12	-66.0	9.8	2.2	0.9	137.9*	66.0
Cc1nn2c(-c3ccccc3)ccnc2c1-c1ccccc1	-45.9	28.7	2.06	0.7	123.0	45.9
Cc1nc2ccccn2c1C(=O)/C=C/c1ccc(F)cc1	-16.6	19.8	3.44*	0.8	128.7*	16.6
Fc1ccccc1-c1nc(NCCCN2CCOCC2)c2ccccc2n1	5.0	-8.3	0.79	1.1	96.0	-5.0
Cc1cccc(N=Nc2c(C)[nH]n(C(N)=S)c2=O)c1C	-46.9	6.1	1.97	0.9	130.6*	46.9
CC(=O)NCc1ccc(C(=O)CCl)cc1	1.0	-5.2	1.17	1.1	93.0	-1.0
Clc1ccc(-c2nnc(N3CCCC3)nn2)cc1	-43.6	22.6	4.59*	0.8	137.0*	43.6
Nc1nc(Nc2cccc(F)c2)nc2ccccc12	-96.5	57.1*	5.3*	0.4	145.2*	96.5
CC(C)C(=O)Nc1cccc(-c2nc3ccccc3o2)c1	9.7	-2.2	1.55	1	119.9	nt
CC(C)(C)C(=O)NC(=S)Nc1ccccn1	-0.2	-0.4	1.11	1	102.6	0.2
CCOc1ccc(C(=O)C(CN2CCOCC2)c2ccccc2)cc1 (configuration not stated)	67.3*	-2.6	2.61	1	76.5	-67.3
O=C(NN1CCCCC1)c1cccc(COc2ccc(Cl)cc2)c1	-49.7	7.5	1.47	0.9	130.1*	49.7
CC1=NC(=O)C(N=Nc2ccccc2)N1c1ccccc1 (configuration not stated)	-51.1	7.7	4.38*	0.9	121.0	51.1
COc1ccc(C(=O)CSc2nnc(-c3ccco3)c(-c3ccco3)n2)cc1	66.6*	2.6	1.07	1	95.0	-66.6
COC(=O)c1ccc(C(=O)OC)c(NC(=O)C(C)(C)C)c1	3.1	-14.3	1.16	1.1	96.9	-3.1
Cc1ccc(C2CC(c3cccs3)=NN2C(=O)c2ccc(Br)o2)cc1 (configuration not stated)	-26.8	2.3	1.03	1	92.5	26.8
SMILES	APP 5UTR inh	FLuc inhib CS	NF-kB neuron act	FLuc act counter	STAT1 activator	APP 5'UTR act
Nc1cc2c(cc1O)CCCC2	-17.1	4.1	0.91	1	104.4	17.1
CCOC(=O)c1cc(CC)sc1NC(=O)COC(=O)c1cc[n+]([O-])cc1	4.9	-3.4	1.02	1	99.2	-5.0
c1ccc(NCC2OCc3ccccc3CO2)cc1	-58.0	5.5	2.31	0.9	136.0*	58.0
COc1ccc(OCC(=O)N/N=C/c2ccc(N(C)C)cc2)cc1	13.3	62.8*	1.45	0.4	103.6	-13.2
Cc1ccc(OCc2ccc(C(=O)N3CCOCC3)cc2)cc1C	-116.0	9.4	1.76	0.9	141.7*	nt
CN(C)CCSc1nnc2[nH]c3ccccc3c2n1	0.9	-0.7	1.27	1	102.5	-0.9
CCOC(=O)c1[nH]c(C)c(C(=O)c2ccc(C)cc2)c1C	94.9*	-1.6	1.86	1	116.7	-94.9
Nc1c(C(=O)c2ccc(Br)cc2)oc2ccccc12	-13.9	-1.4	1.16	1	100.0	13.9
